The values that follow come from ChEMBL document CHEMBL1208709, “Synthesis and pharmacological evaluation of 1,1,3-substituted urea derivatives as potent TNF-alpha production inhibitors” (2010).

Calls of active or inactive are those of the source. The calls are words filed in the database; no cut-off is given here.

The subject of the first experiment is Rattus norvegicus. The experiment in a line: Antiinflammatory activity in po dosed Lewis rat assessed as inhibition of LPS-induced TNFalpha production administered 30 mins prior to LPS challenge measured after 1.5 hrs. The format is functional. The gist of the method: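 Overnight-fasted male Lewis rats (seven weeks old) were dosed orally at 0.1, 0.3, 1 and 3 mg/kg, 30 min before IV LPS (E. coli 055:B5 in saline). Serum TNF-α was measured by ELISA 1.5 h post-LPS, five rats per group, mean ± SEM. Dunnett's t-test versus vehicle; ED₅₀ taken from the dose-response.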
The term ED50 denotes the midpoint of the dose-response relation. Turning to `O=C(NCCCc1ccncc1)N(CCCC1CCCCC1)CCC1CCCCC1`, the ED50 is 0.34 mg/kg.
The same measure, in the same setting: the same measure for `CCCCCN(CCC12CC3CC(CC(C3)C1)C2)C(=O)NCCCc1ccncc1`: 1.7 mg/kg.

The test system of a further experiment is Rattus norvegicus. The experiment in a line: Antiinflammatory activity in Lewis rat assessed as inhibition of LPS-induced TNFalpha production at 2 mg/kg, po administered 30 mins prior to LPS challenge measured after 1.5 hrs. Format: functional.
The inhibition in vivo is the change of the read-out against control, counted positive when it falls. Regarding `O=C(NCCCc1ccncc1)N(CCCN1CCOCC1)CCC1CC2CCC1C2` (stereo unspecified), the inhibition in vivo at 2 mg/kg stood at 44%.
As to `O=C(NCCCc1ccncc1)N(CCCC1CCCCC1)CCC1CCCC1`, the inhibition in vivo at 2 mg/kg is 87%.
Same read-out and setting: the same measure for `CCCCN(CCN1CCOCC1)C(=O)NCCCc1ccncc1`: 21%.
As to `O=C(NCCCc1ccncc1)N(CCC1CCOCC1)CCN1CCOCC1`, the inhibition result was “inactive”.
Turning to `O=C(NCCCc1ccncc1)N(CCN1CCOCC1)CCC12CC3CC(CC(C3)C1)C2`, the inhibition in vivo at 2 mg/kg was 45%.
Turning to `O=C(NCCCc1ccncc1)N(CCC1CCCCC1)CCC1CCOCC1`, the inhibition in vivo at 2 mg/kg worked out at 38%.
Still for that read-out and setting: the same measure for `O=C(NCCCc1ccncc1)N(CCCC1CCCCC1)CC1CCCCC1`: 71%.
In the case of `CCOCCN(CCC1CCCCC1)C(=O)NCCCc1ccncc1`, the inhibition in vivo at 2 mg/kg turned out to be 4%.
With `CCOCCN(CCC1CC2CCC1C2)C(=O)NCCCc1ccncc1` (stereo unspecified), the inhibition result was “inactive”.
As to `COCCCN(CCC1CC2CCC1C2)C(=O)NCCCc1ccncc1` (stereo unspecified), the inhibition in vivo at 2 mg/kg was 10%.
The same measure, in the same setting: to `CCCCN(CCCN1CCOCC1)C(=O)NCCCc1ccncc1` belongs 32%; to `O=C(NCCCc1ccncc1)N(CCCN1CCOCC1)CCC12CC3CC(CC(C3)C1)C2`, 45%.
In the case of `COCCCN(CCC1CCCCC1)C(=O)NCCCc1ccncc1`, the inhibition result was “inactive”.
With `O=C(NCCCc1ccncc1)N(CCC1CCCCC1)CCN1C2CCC1CC2`, the inhibition in vivo at 2 mg/kg worked out at 48%.
The same measure, in the same setting: to `O=C(NCCCc1ccncc1)N(CCN1CCOCC1)CCN1C2CCC1CC2` belongs 8%; to `O=C(NCCCc1ccncc1)N(CCCC1CCCCC1)CCC1CCCCC1`, 92%.
In the case of `CCCCN(CCOCC)C(=O)NCCCc1ccncc1`, the inhibition result is “inactive”.
In the case of `CCCCCN(CCC12CC3CC(CC(C3)C1)C2)C(=O)NCCCc1ccncc1`, the inhibition in vivo at 2 mg/kg was 72%.
On the same count and under the same terms, to `CCCCN(CCCOC)C(=O)NCCCc1ccncc1` belongs 21%.
On the same count and under the same terms, the same measure for `O=C(NCCCc1ccncc1)N(CCCN1CCOCC1)CCC1CCCCC1`: 43%; for `O=C(NCCCc1ccncc1)N(CCC1CCCCC1)CCC1CCCCC1`: 91%; for `COCCOCCN(CCC1CCCCC1)C(=O)NCCCc1ccncc1`: 14%.
Same read-out and setting: to `O=C(NCCCc1ccncc1)N(CCC1CC2CCC1C2)CCN1CCOCC1` (stereo unspecified) belongs 55%.
Consider `O=C(NCCCc1ccncc1)N(CCC1CCCCC1)CCN1CCOCC1`, for which the inhibition in vivo at 2 mg/kg amounted to 50%.
